1 molecule from ChEMBL document CHEMBL4393661, “PRODRUGS FOR NITROREDUCTASE BASED CANCER THERAPY- 2: Novel amide/Ntr combinations targeting PC3 cancer cells” (Eur J Med Chem, 2019) can be followed below.

By IC50 is commonly meant the concentration needed to halve the response being measured. What is called half-life is the time needed for the level to fall by half in the phase considered.

In data set [1] the target is T1, Putative nitroreductase (Staphylococcus saprophyticus subsp. saprophyticus (strain ATCC 15305 / DSM20229 / NCIMB 8711 / NCTC 7292 / S-41), UniProt Q4A0P1).
T1 sequence (Q4A0P1 whole entry): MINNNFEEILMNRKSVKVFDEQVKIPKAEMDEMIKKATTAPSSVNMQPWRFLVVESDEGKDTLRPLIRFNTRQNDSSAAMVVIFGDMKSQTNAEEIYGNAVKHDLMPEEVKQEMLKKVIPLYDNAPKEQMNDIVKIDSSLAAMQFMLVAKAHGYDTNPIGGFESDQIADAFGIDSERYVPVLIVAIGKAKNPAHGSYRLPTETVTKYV
Nature of the data set: Prodrug conversion assessed Staphylococcus saprophyticus nitroreductase expressed in Escherichia coli-mediated N,N'-(cyclohexane-1,4-diyl)bis(4-aminobenzamide) formation by measuring retention time at 100 uM incubated for 15 mins in presence of FDH cofactor regeneration system by HPLC analysis. The conditions noted are these: 0.25 h. The class given is ADME. In short, it runs like this:
(§1)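 This was a coupled regeneration reaction: 100 µM substrate in Tris/Cl pH 7.5 with 5–15% DMSO, plus 100 µM NADH, 10 µM NAD+, 0.1 mg/mL BSA, 200 µM sodium formate, 30 µg/mL Ssap-NtrB and 30 µg/mL Candida methylica FDH, at 25 °C. Aliquots were taken over time, quenched 1:1 with cold acetonitrile and analysed by C18 HPLC using program II (20→80→20% ACN). Peak areas were read at 254 and 340 nm.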

Data set [2] in a line: Cytotoxicity against human PC3 cells assessed as cell viability at 9 to 150 uM measured after 48 hrs by MTT assay relative to control. The class given is cell-based, PC-3. Particulars: read-out: Activity. In short, it runs like this:
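They were treated for 48 h at 9, 18, 39, 78 and 150 µM, with 1% DMSO as vehicle control. Viability was read by MTT at 550 nm.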
Background: Tetrazolium assays rely on reduction of a dye to a coloured formazan, in cell work by metabolically active cells.

Data set [3] in a line: Cytotoxicity against human Hep3B cells assessed as cell viability at 9 to 150 uM measured after 48 hrs by MTT assay relative to control. Format: cell-based, Hep 3B2. Particulars: read-out: Activity. In short, it runs like this: (§2)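 Hep3B and HUVEC cells were grown in high-glucose medium with 10% heat-inactivated FBS and 2 mM glutamine at 37 °C in 5% CO2. Cells were seeded at 5x10^4 per well and left 24 h to attach. They were then exposed for 48 h to 150, 75, 39, 19 and 9 µM, with 1% DMSO as vehicle control. Viability was read by MTT at 550 nm as (OD sample/OD control)×100.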

Data set [4] has as its target T1, Putative nitroreductase. Briefly: Prodrug conversion assessed Staphylococcus saprophyticus nitroreductase expressed in Escherichia coli-mediated N,N'-(cyclohexane-1,4-diyl)bis(4-(hydroxyamino)benzamide) formation at 100 uM incubated for 15 mins by HPLC analysis. The class given is ADME. The conditions noted are these: 0.25 h.
The nature of data set [5]: Solubility of the compound in 15% DMSO. Format: physicochemical.
Data set [6] concerns PC-3. Briefly: Cytotoxicity in human PC3 cells assessed as reduction in cell viability at 180 nM measured after 48 hrs by SRB assay. The class given is cell-based. Particulars: pc-3, 48 h, 0.18 µM. The essentials:
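They were exposed for 48 h to prodrug alone at 180 nM final, without enzyme or NADH, with 25 mM Tris-HCl as vehicle control. Cells were fixed with 12.5% TCA for 1 h at 4 °C, stained with 0.4% SRB and read at 492 nm as % cell survival, in triplicate.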
(In SRB staining, fixed cells bind dye roughly in proportion to their protein.)

In data set [7] the target is T1, Putative nitroreductase. Nature of the data set: Prodrug conversion assessed Staphylococcus saprophyticus nitroreductase expressed in Escherichia coli-mediated N,N'-(cyclohexane-1,4-diyl)bis(4-aminobenzamide) formation at 100 uM incubated for 15 mins by HPLC analysis. Format: ADME. Particulars: 0.25 h.
Data set [8] in a line: Cytotoxicity against human HUVEC cells assessed as cell viability at 9 to 150 uM measured after 48 hrs by MTT assay relative to control. The class given is cell-based. Particulars: read-out: Activity. In short, it runs like this: as §2
For data set [9], the target named is T1, Putative nitroreductase. Nature of the data set: Prodrug conversion assessed Staphylococcus saprophyticus nitroreductase expressed in Escherichia coli-mediated N,N'-(cyclohexane-1,4-diyl)bis(4-aminobenzamide) formation by measuring retention time of metabolite at 100 uM incubated for 15 mins in presence of FDH cofactor regeneration system by HPLC analysis. Particulars: 0.25 h. Format: ADME. In short, it runs like this:
as §1

Data set [10] has as its target T1, Putative nitroreductase. Briefly: Prodrug conversion assessed Staphylococcus saprophyticus nitroreductase expressed in Escherichia coli-mediated 4-amino-N-(4-(4-(hydroxyamino)benzamido)cyclohexyl)benzamide formation by measuring retention time at 100 uM incubated for 15 mins in presence of FDH cofactor regeneration system by HPLC analysis. The class given is ADME. Particulars: 0.25 h. In short, it runs like this:
as §1

For data set [11], the target named is T1, Putative nitroreductase. Nature of the data set: Prodrug conversion assessed Staphylococcus saprophyticus nitroreductase expressed in Escherichia coli-mediated 4-(hydroxyamino)-N-(4-(4-nitrobenzamido)cyclohexyl)benzamide formation at 100 uM incubated for 15 mins by HPLC analysis. The class given is ADME. Particulars: 0.25 h.
The target of data set [12] is T1, Putative nitroreductase. Nature of the data set: Prodrug conversion assessed Staphylococcus saprophyticus nitroreductase expressed in Escherichia coli-mediated 4-amino-N-(4-(4-(hydroxyamino)benzamido)cyclohexyl)benzamide formation at 100 uM incubated for 15 mins by HPLC analysis. The class given is ADME. The conditions noted are these: 0.25 h.
In data set [13] the target is T1, Putative nitroreductase. Nature of the data set: Substrate activity at Staphylococcus saprophyticus nitroreductase expressed in Escherichia coli assessed as retention time in the presence of NADPH at 100 uM by HPLC analysis (0 to 5 mins at 20% ACN, 25 to 35 min at 80% ACN, 40 to 45 min at 20% ACN). Format: ADME.
Data set [14] concerns PC-3. Nature of the data set: Cytotoxicity against human PC3 cells assessed as reduction in cell viability measured after 48 hrs in presence of Staphylococcus saprophyticus nitroreductase and NADH by SRB assay. Format: cell-based. Particulars: PC-3, 48 h. The essentials:
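Prodrug at 180, 18 or 1.8 nM was premixed with Ssap-NtrB (31 µg/mL final) and NADH (600 µM final; 900 µM for CB1954) in 25 mM Tris-HCl pH 7.5, then added for 48 h under aerobic conditions. Cells were fixed with 12.5% TCA, stained with SRB and read at 492 nm, in triplicate.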

Data set [15] addresses T1, Putative nitroreductase. Nature of the data set: Prodrug conversion assessed Staphylococcus saprophyticus nitroreductase expressed in Escherichia coli-mediated N,N'-(cyclohexane-1,4-diyl)bis(4-(hydroxyamino)benzamide) formation by measuring retention time at 100 uM incubated for 15 mins in presence of FDH cofactor regeneration system by HPLC analysis. Format: ADME. The conditions noted are these: 0.25 h. The essentials:
as §1

Data set [16] concerns the target T2, Staphylococcus saprophyticus nitroreductase (Staphylococcus saprophyticus subsp. saprophyticus (strain ATCC 15305 / DSM20229 / NCIMB 8711 / NCTC 7292 / S-41), UniProt Q4A0P1).
T2 sequence (Q4A0P1 whole entry): T1 sequence (Q4A0P1 whole entry)
Briefly: Substrate activity at Staphylococcus saprophyticus nitroreductase expressed in Escherichia coli assessed as half life […] at 100 uM by HPLC analysis (0 to 5 mins at 20% ACN, 25 to 35 min at 80% ACN, 40 to 45 min at 20% ACN). Format: ADME.

Data set [17] has as its target T1, Putative nitroreductase. Briefly: Substrate activity at Staphylococcus saprophyticus nitroreductase expressed in Escherichia coli assessed as retention time […] at 100 uM by HPLC analysis (0 to 5 mins at 20 % ACN, 15 to 22 min at 80% ACN, 27-32 AT 20% ACN). The class given is ADME.

For the molecule `O=C(NC1CCC(NC(=O)c2ccc([N+](=O)[O-])cc2)CC1)c1ccc([N+](=O)[O-])cc1` (configuration not stated), the Retention_time is recorded as 13.48 min in data set [1]; 13.48 min in data set [9]; 13.48 min in data set [10]; 19.2 min in data set [13]; 13.48 min in [15]; 19.96 min in data set [17]. Moreover, the viability at 48 h, up to 150 µM in [2], in data set [3] and in data set [8] was more than 80% each time. Further, the Drug metabolism entry in [4] is “Metabolite_Notdetected”; in data set [7] it was “Metabolite_Notdetected”; in data set [11], “Metabolite_Detected”; in data set [12] it was “Metabolite_Notdetected”. Besides, the solubility entry in data set [5] is given as “Soluble”. In data set [6], the Activity entry is on record as “Non-Toxic”. The IC50 in data set [14] was 1.79 nM. Also, in data set [16], the half-life at 100 µM was less than 1.5 h.
